Experimental data reported in ChEMBL document CHEMBL4428138, “Design, Synthesis, and Antitumor Evaluation of 4-Amino-(1H)-pyrazole Derivatives as JAKs Inhibitors” (ACS Med Chem Lett, 2016).
pIC50: −log10 of the molar value.

Key:
HEL [1] = assay: Antiproliferative activity against HEL cells harboring JAK2 V617F mutant at 5 uM after 48 hrs by MTT assay; type: functional, Homo sapiens
[2] = molecular target: Tyrosine-protein kinase JAK1 (Homo sapiens, UniProt P23458); assay: Inhibition of human recombinant JAK1 using Ulight-CAGAGAIETDKEYYTVKD as substrate by LANCE assay
[3] = molecular target: Tyrosine-protein kinase JAK3 (Homo sapiens, UniProt P52333); assay: Inhibition of human recombinant JAK3 using Ulight-CAGAGAIETDKEYYTVKD as substrate by LANCE assay
PC-3 = assay: Antiproliferative activity against human PC3 cells after 48 hrs by MTT assay; type: functional, cell-based; conditions: PC-3, 48 h
Method in brief: (§1)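 Panel: human prostate cancer PC-3, breast cancer MCF-7, erythroleukemia HEL, myelogenous leukemia K562 and lymphoid leukemia MOLT4 lines. Cells were exposed to compound for 48 h with MTT read-out.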

MCF7 = assay: Antiproliferative activity against human MCF7 cells after 48 hrs by MTT assay; type: functional, cell-based; conditions: MCF7, 48 h; method in brief: as §1
HEL [4] = assay: Antiproliferative activity against HEL cells harboring JAK2 V617F mutant after 48 hrs by MTT assay; type: functional, cell-based; conditions: Homo sapiens; method in brief: as §1
K562 = assay: Antiproliferative activity against human K562 cells after 48 hrs by MTT assay; type: functional, cell-based; conditions: K562, 48 h; method in brief: as §1
MOLT-4 = assay: Antiproliferative activity against human MOLT4 cells after 48 hrs by MTT assay; type: functional, cell-based; conditions: MOLT-4, 48 h; method in brief: as §1
[5] = molecular target: Tyrosine-protein kinase ABL1 (Homo sapiens) (UniProt P00519); assay: Inhibition of ABL (unknown origin) at 20 nM relative to control
[6] = molecular target: ALK tyrosine kinase receptor (Homo sapiens) (UniProt Q9UM73); assay: Inhibition of ALK (unknown origin) at 20 nM relative to control
[7] = molecular target: RAC-alpha serine/threonine-protein kinase (Homo sapiens) (UniProt P31749); assay: Inhibition of AKT1 (unknown origin) at 20 nM relative to control
[8] = molecular target: Cyclin-dependent kinase 4 (Homo sapiens) (UniProt P11802); assay: Inhibition of CDK4 (unknown origin) at 20 nM relative to control
[9] = molecular target: Mast/stem cell growth factor receptor Kit (Homo sapiens) (UniProt P10721); assay: Inhibition of c-Kit (unknown origin) at 20 nM relative to control
Sequence of Mast/stem cell growth factor receptor Kit (Homo sapiens) (P10721 whole entry): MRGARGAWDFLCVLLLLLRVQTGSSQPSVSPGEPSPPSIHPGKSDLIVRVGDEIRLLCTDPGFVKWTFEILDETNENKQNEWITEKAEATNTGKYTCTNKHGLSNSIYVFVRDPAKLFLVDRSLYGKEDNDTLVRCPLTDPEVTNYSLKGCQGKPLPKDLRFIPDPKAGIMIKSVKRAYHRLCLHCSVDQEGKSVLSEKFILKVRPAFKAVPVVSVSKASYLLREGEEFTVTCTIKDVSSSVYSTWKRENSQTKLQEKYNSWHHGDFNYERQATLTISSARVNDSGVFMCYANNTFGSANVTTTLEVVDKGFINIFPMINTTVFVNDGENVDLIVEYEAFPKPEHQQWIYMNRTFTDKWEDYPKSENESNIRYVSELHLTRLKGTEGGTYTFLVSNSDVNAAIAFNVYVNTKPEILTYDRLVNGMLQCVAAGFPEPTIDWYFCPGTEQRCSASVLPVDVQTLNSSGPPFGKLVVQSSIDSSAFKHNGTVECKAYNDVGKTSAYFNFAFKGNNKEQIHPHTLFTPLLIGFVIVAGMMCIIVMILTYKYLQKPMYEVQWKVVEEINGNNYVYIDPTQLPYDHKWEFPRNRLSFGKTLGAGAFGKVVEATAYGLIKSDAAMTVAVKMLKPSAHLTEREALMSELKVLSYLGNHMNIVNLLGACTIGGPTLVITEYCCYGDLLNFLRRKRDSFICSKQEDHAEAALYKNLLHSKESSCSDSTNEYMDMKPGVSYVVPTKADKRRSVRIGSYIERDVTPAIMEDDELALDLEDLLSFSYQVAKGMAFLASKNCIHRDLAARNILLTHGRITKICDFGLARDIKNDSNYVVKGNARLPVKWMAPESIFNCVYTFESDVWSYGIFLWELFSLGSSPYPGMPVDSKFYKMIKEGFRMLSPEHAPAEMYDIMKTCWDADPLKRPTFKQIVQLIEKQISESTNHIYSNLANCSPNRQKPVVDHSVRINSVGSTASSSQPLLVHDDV

[10] = molecular target: Hepatocyte growth factor receptor (Homo sapiens) (UniProt P08581); assay: Inhibition of c-Met (unknown origin) at 20 nM relative to control
Sequence of Hepatocyte growth factor receptor (Homo sapiens) (P08581 whole entry): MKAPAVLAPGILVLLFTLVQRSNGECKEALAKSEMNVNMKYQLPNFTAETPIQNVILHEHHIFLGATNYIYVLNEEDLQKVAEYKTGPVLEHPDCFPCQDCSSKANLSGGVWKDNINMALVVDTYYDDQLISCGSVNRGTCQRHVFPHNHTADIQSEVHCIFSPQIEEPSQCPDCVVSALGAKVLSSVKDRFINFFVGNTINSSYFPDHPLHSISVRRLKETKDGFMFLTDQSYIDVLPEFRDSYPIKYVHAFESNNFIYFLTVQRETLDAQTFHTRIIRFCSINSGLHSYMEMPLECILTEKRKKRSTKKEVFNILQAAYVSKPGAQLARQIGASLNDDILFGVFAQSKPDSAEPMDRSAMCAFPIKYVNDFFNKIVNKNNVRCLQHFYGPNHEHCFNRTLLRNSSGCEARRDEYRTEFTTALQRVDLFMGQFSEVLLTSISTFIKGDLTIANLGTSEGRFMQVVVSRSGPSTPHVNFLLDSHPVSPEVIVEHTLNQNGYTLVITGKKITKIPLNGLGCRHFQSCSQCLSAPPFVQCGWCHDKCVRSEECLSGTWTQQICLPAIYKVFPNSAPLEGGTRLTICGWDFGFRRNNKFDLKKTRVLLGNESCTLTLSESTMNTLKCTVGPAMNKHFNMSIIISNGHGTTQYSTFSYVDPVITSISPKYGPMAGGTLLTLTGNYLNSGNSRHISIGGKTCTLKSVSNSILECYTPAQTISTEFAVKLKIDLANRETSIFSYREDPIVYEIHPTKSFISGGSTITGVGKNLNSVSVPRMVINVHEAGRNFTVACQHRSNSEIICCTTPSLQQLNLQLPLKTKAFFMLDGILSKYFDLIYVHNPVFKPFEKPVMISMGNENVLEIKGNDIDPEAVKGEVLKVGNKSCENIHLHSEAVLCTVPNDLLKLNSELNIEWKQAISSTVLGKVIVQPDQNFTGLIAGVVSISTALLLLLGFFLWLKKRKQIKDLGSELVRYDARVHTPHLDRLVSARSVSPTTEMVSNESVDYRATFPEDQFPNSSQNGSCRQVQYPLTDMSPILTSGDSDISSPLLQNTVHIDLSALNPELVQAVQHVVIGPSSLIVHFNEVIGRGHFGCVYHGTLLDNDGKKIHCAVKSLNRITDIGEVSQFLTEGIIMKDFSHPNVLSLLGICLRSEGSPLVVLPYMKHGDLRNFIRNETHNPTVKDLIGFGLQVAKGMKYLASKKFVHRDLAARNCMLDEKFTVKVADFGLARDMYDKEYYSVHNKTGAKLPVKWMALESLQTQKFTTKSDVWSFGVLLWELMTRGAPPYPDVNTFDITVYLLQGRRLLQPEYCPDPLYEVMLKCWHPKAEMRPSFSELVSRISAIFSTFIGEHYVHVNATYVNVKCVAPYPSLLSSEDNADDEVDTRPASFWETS

[11] = molecular target: Epidermal growth factor receptor (Homo sapiens) (UniProt P00533); assay: Inhibition of EGFR (unknown origin) at 20 nM relative to control
[12] = molecular target: Focal adhesion kinase 1 (Homo sapiens) (UniProt Q05397); assay: Inhibition of FAK (unknown origin) at 20 nM relative to control
Sequence of Focal adhesion kinase 1 (Homo sapiens) (Q05397 2-1052 limits assumed): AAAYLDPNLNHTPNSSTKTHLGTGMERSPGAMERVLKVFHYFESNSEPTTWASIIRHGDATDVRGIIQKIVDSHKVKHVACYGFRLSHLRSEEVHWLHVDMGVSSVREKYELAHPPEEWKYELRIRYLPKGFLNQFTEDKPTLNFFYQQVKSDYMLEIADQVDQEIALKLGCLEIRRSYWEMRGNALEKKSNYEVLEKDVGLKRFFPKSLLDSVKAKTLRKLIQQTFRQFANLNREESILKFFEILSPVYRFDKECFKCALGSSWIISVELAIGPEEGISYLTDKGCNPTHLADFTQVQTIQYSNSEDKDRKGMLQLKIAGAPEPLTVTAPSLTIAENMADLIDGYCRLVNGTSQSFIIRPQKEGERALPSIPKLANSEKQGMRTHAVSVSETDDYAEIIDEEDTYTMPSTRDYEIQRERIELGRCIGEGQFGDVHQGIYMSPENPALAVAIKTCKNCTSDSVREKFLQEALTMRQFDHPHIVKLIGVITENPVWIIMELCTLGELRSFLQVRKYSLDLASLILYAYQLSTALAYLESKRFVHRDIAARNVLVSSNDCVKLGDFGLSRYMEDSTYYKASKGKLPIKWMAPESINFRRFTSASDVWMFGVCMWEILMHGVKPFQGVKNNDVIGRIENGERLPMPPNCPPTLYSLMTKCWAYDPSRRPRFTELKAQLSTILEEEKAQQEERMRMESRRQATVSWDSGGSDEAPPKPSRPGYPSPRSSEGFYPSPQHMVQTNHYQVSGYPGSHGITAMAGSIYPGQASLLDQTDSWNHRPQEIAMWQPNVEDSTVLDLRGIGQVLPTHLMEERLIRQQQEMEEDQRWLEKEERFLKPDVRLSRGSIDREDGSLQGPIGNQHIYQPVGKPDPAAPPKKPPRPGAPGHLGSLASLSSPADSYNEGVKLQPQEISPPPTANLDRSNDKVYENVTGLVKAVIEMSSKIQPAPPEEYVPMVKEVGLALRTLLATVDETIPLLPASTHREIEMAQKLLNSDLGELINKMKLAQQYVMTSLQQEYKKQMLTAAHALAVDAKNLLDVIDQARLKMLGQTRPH

[13] = molecular target: Receptor-type tyrosine-protein kinase FLT3 (Homo sapiens) (UniProt P36888); assay: Inhibition of FLT3 (unknown origin) at 20 nM relative to control
[14] = molecular target: Vascular endothelial growth factor receptor 2 (Homo sapiens) (UniProt P35968); assay: Inhibition of VEGFR2 (unknown origin) at 20 nM relative to control
[15] = molecular target: Platelet-derived growth factor receptor alpha (Homo sapiens) (UniProt P16234); assay: Inhibition of PDGFRalpha (unknown origin) at 20 nM relative to control
Sequence of Platelet-derived growth factor receptor alpha (Homo sapiens) (P16234 whole entry): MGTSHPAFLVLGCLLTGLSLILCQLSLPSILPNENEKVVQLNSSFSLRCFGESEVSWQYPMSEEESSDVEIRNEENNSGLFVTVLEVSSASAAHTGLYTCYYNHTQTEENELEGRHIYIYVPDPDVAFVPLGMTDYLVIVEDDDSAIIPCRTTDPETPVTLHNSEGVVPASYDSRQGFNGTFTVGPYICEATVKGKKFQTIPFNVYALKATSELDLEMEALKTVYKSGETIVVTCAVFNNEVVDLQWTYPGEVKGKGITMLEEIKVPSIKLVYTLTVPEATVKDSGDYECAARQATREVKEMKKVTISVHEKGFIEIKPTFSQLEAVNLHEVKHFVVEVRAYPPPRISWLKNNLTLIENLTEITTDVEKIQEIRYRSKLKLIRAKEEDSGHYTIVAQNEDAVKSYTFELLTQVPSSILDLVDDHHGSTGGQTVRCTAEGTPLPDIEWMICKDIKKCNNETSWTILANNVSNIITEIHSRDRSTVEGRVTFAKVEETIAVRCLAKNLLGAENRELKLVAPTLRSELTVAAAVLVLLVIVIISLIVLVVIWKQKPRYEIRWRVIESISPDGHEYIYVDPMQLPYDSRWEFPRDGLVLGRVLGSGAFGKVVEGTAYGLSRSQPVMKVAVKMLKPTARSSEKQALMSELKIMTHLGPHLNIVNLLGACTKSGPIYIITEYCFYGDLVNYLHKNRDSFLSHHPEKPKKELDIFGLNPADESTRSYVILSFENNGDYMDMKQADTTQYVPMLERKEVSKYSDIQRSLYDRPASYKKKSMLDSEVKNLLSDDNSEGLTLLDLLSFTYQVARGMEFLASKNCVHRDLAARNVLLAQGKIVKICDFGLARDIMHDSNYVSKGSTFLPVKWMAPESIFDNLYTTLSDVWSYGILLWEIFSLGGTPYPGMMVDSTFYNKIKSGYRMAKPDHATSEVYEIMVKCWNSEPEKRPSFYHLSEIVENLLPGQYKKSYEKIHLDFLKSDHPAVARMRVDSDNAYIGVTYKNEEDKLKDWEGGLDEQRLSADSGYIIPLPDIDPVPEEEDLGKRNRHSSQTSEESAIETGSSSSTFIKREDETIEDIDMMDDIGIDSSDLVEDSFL

[16] = molecular target: RAF proto-oncogene serine/threonine-protein kinase (Homo sapiens) (UniProt P04049); assay: Inhibition of RAF1 (unknown origin) at 20 nM relative to control
[17] = molecular target: Proto-oncogene tyrosine-protein kinase Src (Homo sapiens) (UniProt P12931); assay: Inhibition of SRC (unknown origin) at 20 nM relative to control
Sequence of Proto-oncogene tyrosine-protein kinase Src (Homo sapiens) (P12931 2-536 limits assumed): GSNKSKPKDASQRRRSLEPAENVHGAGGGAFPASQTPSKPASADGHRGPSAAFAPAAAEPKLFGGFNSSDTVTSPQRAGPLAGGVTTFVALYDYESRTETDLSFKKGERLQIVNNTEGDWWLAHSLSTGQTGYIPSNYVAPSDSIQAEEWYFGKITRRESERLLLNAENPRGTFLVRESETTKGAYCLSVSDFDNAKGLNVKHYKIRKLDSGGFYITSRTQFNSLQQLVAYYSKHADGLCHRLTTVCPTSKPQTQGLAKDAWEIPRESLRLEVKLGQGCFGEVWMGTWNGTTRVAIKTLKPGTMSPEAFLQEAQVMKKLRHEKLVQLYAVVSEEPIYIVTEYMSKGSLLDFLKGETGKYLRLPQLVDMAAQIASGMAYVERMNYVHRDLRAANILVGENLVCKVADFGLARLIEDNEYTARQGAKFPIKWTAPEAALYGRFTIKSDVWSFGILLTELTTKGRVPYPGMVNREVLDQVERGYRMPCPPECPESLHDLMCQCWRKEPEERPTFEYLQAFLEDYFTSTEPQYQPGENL

[18] = molecular target: Non-receptor tyrosine-protein kinase TYK2 (Homo sapiens) (UniProt P29597); assay: Inhibition of TYK2 (unknown origin) at 20 nM relative to control
[19] = Selectivity ratio of IC50 for human PC3 cells to IC50 for HEL cells harboring JAK2 V617F mutant; type: functional
[20] = Selectivity ratio of IC50 for human MCF7 cells to IC50 for HEL cells harboring JAK2 V617F mutant; type: functional
[21] = Selectivity ratio of IC50 for human MOLT4 cells to IC50 for HEL cells harboring JAK2 V617F mutant; type: functional
[22] = Selectivity ratio of IC50 for human PC3 cells to IC50 for human K562 cells; type: functional
[23] = Selectivity ratio of IC50 for human MCF7 cells to IC50 for human K562 cells; type: functional
[24] = Selectivity ratio of IC50 for human MOLT4 cells to IC50 for human K562 cells; type: functional

SMILES: C#Cc1cccc(Nc2ccnc(Nc3cn[nH]c3)n2)c1
- Activity (HEL [1]): <50%

SMILES: COc1ccc(Nc2nc(Nc3cn[nH]c3)ncc2F)cc1
- Activity (HEL [1]): <50%

SMILES: Clc1cccc(Nc2nc(Nc3cn[nH]c3)ncc2Cl)c1
- pIC50 [2]: 8.47
- pIC50 [3]: 8.46
- Activity (HEL [1]): >50%
- pIC50 (PC-3): 5.97
- pIC50 (MCF7): 5.88
- pIC50 (HEL [4]): 5.97
- pIC50 (K562): 6.11
- pIC50 (MOLT-4): 5.79
- inhibition [5]: -3.1%
- inhibition [6]: 6.9%
- inhibition [7]: 7.5%
- inhibition [8]: 36.2%
- inhibition [9]: 12.1%
- inhibition [10]: 17.9%
- inhibition [11]: 10.5%
- inhibition [12]: 33.5%
- inhibition [13]: 78.7%
- inhibition [14]: 48.6%
- inhibition [15]: 54.1%
- inhibition [16]: -7.1%
- inhibition [17]: 27%
- inhibition [18]: 79.4%

SMILES: COc1ccc(Nc2nc(Nc3cn[nH]c3)nc3ccccc23)cc1
- Activity (HEL [1]): <50%

SMILES: Clc1ccccc1CNc1nc(Nc2cn[nH]c2)nc2ccccc12
- Activity (HEL [1]): <50%

SMILES: Clc1ccc(Nc2nc(Nc3cn[nH]c3)ncc2Cl)cc1
- Activity (HEL [1]): >50%
- pIC50 (PC-3): 5.59
- pIC50 (MCF7): 5.71
- pIC50 (HEL [4]): 5.82
- pIC50 (K562): 5.77
- pIC50 (MOLT-4): 5.86

SMILES: Fc1cnc(Nc2cn[nH]c2)nc1Nc1ccccc1
- Activity (HEL [1]): <50%

SMILES: N#CC[C@H](C1CCCC1)n1cc(-c2ncnc3[nH]ccc23)cn1 [RUXOLITINIB]
- pIC50 (PC-3): < 5.30
- pIC50 (MCF7): < 5.30
- pIC50 (HEL [4]): 5.58
- pIC50 (K562): 4.99

SMILES: COc1ccc(Nc2nc(Nc3cn[nH]c3)ncc2Cl)cc1
- Activity (HEL [1]): >50%
- pIC50 (PC-3): 5.64
- pIC50 (HEL [4]): 5.75
- pIC50 (K562): 5.68

SMILES: Clc1ccc(Nc2nc(Nc3cn[nH]c3)nc3[nH]ccc23)cc1
- Activity (HEL [1]): >50%

SMILES: Clc1ccc(Nc2ccnc(Nc3cn[nH]c3)n2)cc1
- Activity (HEL [1]): <50%

SMILES: c1ccc(Nc2nc(Nc3cn[nH]c3)nc3[nH]ccc23)cc1
- Activity (HEL [1]): >50%
- pIC50 (PC-3): 5.35
- pIC50 (MCF7): < 5.30
- pIC50 (HEL [4]): 6.46
- pIC50 (K562): 6.43
- pIC50 (MOLT-4): < 5.30
- inhibition [5]: 3.1%
- inhibition [6]: 15.1%
- inhibition [7]: -3%
- inhibition [8]: -5.3%
- inhibition [9]: 0.6%
- inhibition [10]: 6.3%
- inhibition [11]: 8.3%
- inhibition [12]: 7.4%
- inhibition [13]: 15.2%
- inhibition [14]: 0%
- inhibition [15]: 11.9%
- inhibition [16]: 3.7%
- inhibition [17]: 12.6%
- inhibition [18]: 34.6%
- Ratio IC50 [19]: >10
- Ratio IC50 [20]: >10
- Ratio IC50 [21]: >10
- Ratio IC50 [22]: >10
- Ratio IC50 [23]: >10
- Ratio IC50 [24]: >10

SMILES: COc1ccc(Nc2nc(Nc3cn[nH]c3)nc3[nH]ccc23)cc1
- Activity (HEL [1]): >50%

SMILES: Clc1cccc(Nc2nc(Nc3cn[nH]c3)nc3ccccc23)c1
- Activity (HEL [1]): <50%
- pIC50 (MCF7): < 5.30
- pIC50 (HEL [4]): 5.01
- pIC50 (K562): < 5.08

SMILES: Clc1cnc(Nc2cn[nH]c2)nc1Nc1ccccc1
- Activity (HEL [1]): >50%
- pIC50 (PC-3): 5.27
- pIC50 (MCF7): 5.44
- pIC50 (HEL [4]): 5.23
- pIC50 (K562): < 5.08
- pIC50 (MOLT-4): < 5.30

SMILES: Fc1ccc(Nc2nc(Nc3cn[nH]c3)ncc2Cl)cc1
- Activity (HEL [1]): >50%
- pIC50 (PC-3): 5.99
- pIC50 (MCF7): 5.73
- pIC50 (HEL [4]): 5.93
- pIC50 (K562): 5.73
- pIC50 (MOLT-4): 5.48

SMILES: c1ccc(Nc2nc(Nc3cn[nH]c3)nc3ccccc23)cc1
- Activity (HEL [1]): <50%

SMILES: Clc1ccccc1CNc1nc(Nc2cn[nH]c2)nc2[nH]ccc12
- Activity (HEL [1]): >50%
- pIC50 (PC-3): 4.87
- pIC50 (MCF7): < 5.30
- pIC50 (K562): 5.43
- pIC50 (MOLT-4): < 5.30

SMILES: Fc1cnc(Nc2cn[nH]c2)nc1Nc1ccc(Cl)cc1
- Activity (HEL [1]): <50%
- pIC50 (PC-3): 4.98
- pIC50 (HEL [4]): 5.40
- pIC50 (K562): 5.42

SMILES: N#Cc1ccccc1Nc1ccnc(Nc2cn[nH]c2)n1
- Activity (HEL [1]): <50%

SMILES: Clc1ccccc1Nc1ccnc(Nc2cn[nH]c2)n1
- Activity (HEL [1]): <50%

SMILES: Clc1ccccc1Nc1nc(Nc2cn[nH]c2)ncc1Cl
- Activity (HEL [1]): >50%
- pIC50 (PC-3): 5.95
- pIC50 (MCF7): 5.96
- pIC50 (HEL [4]): 5.91
- pIC50 (K562): 5.89
- pIC50 (MOLT-4): 5.90

SMILES: Clc1ccc(Nc2nc(Nc3cn[nH]c3)nc3ccccc23)cc1
- Activity (HEL [1]): <50%

SMILES: C#Cc1cccc(Nc2nc(Nc3cn[nH]c3)nc3ccccc23)c1
- Activity (HEL [1]): <50%
